Our source for the inhibition and IC50 values is ChEMBL document CHEMBL1828627, “High-throughput-screening-based identification and structure-activity relationship characterization defined (S)-2-(1-aminoisobutyl)-1-(3-chlorobenzyl)benzimidazole as a highly antimycotic agent nontoxic to cell lines” (J Med Chem, 2011).

Experiment [1] relates to Candida albicans. The experiment can be described thus: Antifungal activity against Candida albicans SC5314 infected in HeLa cells at 20 uM after 5 days by fluorescein diacetate assay. It is filed as functional, organism-based. In a few lines:
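Primary HTS: HeLa cells co-incubated with C. albicans plus a single compound at ~20 μM for 5 days. Viability checked microscopically at 18 h and quantified at day 5 by fluorescein diacetate fluorescence. Wells also scanned visually for yeast growth. Hit criterion: >40% signal relative to the uninfected untreated HeLa (~100%) and infected untreated HeLa (~0%) controls.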

The test system of experiment [2] is Candida albicans. The experiment can be described thus: Antifungal activity against Candida albicans SC5314 infected in HeLa cells after 5 days by fluorescein diacetate assay. The class given is functional, organism-based. Conditions: Candida albicans, SC5314, HeLa, 120 h; read-out: IC50. The method in brief:
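HeLa cells co-incubated with C. albicans and compound for 5 days. Dose–response from resynthesized compounds. Host-cell viability checked microscopically at 18 h, then quantified at day 5 by fluorescein diacetate conversion to a fluorophore by live cells. Wells also inspected visually for yeast growth. Controls: untreated uninfected HeLa (~100%) and untreated infected HeLa (~0%). IC50 derived from infected cells; CC50 as half-maximal cytotoxic concentration.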

pIC50: −log10 of the molar value. Calls of active or inactive are those of the source.

The pIC50 is the IC50 on a negative log10 scale, so that one unit is a factor of ten.

As for `CCC[C@H](N)c1nc2cc(C(F)(F)F)ccc2n1Cc1cccc(Cl)c1`, the inhibition result in experiment [1] is “inactive”. As to `CCC[C@H](N)c1nc2ccccc2n1Cc1cccc(F)c1`, the inhibition entry in experiment [1] was “inactive”. As for `Cc1cccc(Cn2c([C@@H](N)CC(C)C)nc3ccccc32)c1`, the inhibition entry in experiment [1] is “inactive”. Regarding `COc1cccc(Cn2c([C@H](C)N)nc3cc(Cl)c(Cl)cc32)c1`, in experiment [1], the inhibition entry was “inactive”. `CC(C)C[C@H](N)c1nc2cc(C(F)(F)F)ccc2n1Cc1ccc(Cl)cc1`: the inhibition result in experiment [1] was “inactive”. `COc1cccc(Cn2c([C@@H](N)CC(C)C)nc3cc(Cl)c(Cl)cc32)c1`: in experiment [1], the inhibition entry is “inactive”. For `CCC[C@H](N)c1nc2cc(Cl)c(Cl)cc2n1Cc1cccc(C)c1`, the inhibition entry in experiment [1] is “inactive”.

`CC(C)[C@H](N)c1nc2cc(C(F)(F)F)ccc2n1Cc1cccc(F)c1`: the inhibition entry in experiment [1] is “inactive”. Same read-out and setting: with `CC(C)[C@H](N)c1nc2cc(Cl)c(Cl)cc2n1Cc1cccc(Cl)c1` the entry was “inactive”; with `C[C@H](N)c1nc2cc(Cl)c(Cl)cc2n1Cc1cccc(Cl)c1`, “inactive”. Take `C[C@H](N)c1nc2cc(C(F)(F)F)ccc2n1Cc1ccc(Cl)cc1`: the inhibition result in experiment [1] was “inactive”. In the case of `CCC[C@H](N)c1nc2ccccc2n1Cc1cccc(Cl)c1`, the inhibition entry in experiment [1] was “inactive”. The same measure, in the same setting: with `CCC(C)[C@H](N)c1nc2cc(C(F)(F)F)ccc2n1Cc1cccc(OC)c1` (some centres not stated) the entry was “inactive”.

As for `Cc1cccc(Cn2c(C(C)(C)N)nc3cc(C(F)(F)F)ccc32)c1`, the inhibition entry in experiment [1] was “inactive”.

As to `COc1cccc(Cn2c(C(C)(C)N)nc3ccccc32)c1`, the inhibition entry in experiment [1] is “inactive”.

Consider `CC(C)(N)c1nc2cc(C(F)(F)F)ccc2n1Cc1ccc(Cl)cc1`, for which the inhibition result in experiment [1] is “inactive”. Take `C[C@H](N)c1nc2ccccc2n1Cc1cccc(F)c1`: the inhibition result in experiment [1] was “inactive”. With `C[C@H](N)c1nc2cc(Cl)c(Cl)cc2n1Cc1ccc(Cl)cc1`, the inhibition entry in experiment [1] is “inactive”.

Regarding `CC(C)[C@H](N)c1nc2cc(C(F)(F)F)ccc2n1Cc1ccc(Cl)cc1`, the inhibition entry in experiment [1] was “inactive”. Turning to `CC(C)(N)c1nc2cc(Cl)c(Cl)cc2n1Cc1ccc(Cl)cc1`, the inhibition entry in experiment [1] is “inactive”. In the case of `Cc1cccc(Cn2c(C(C)(C)N)nc3ccccc32)c1`, the inhibition entry in experiment [1] is “inactive”. Take `C[C@H](N)c1nc2cc(C(F)(F)F)ccc2n1Cc1cccc(F)c1`: the inhibition entry in experiment [1] is “inactive”. On the same count and under the same terms, the value for `CCC[C@H](N)c1nc2cc(C(F)(F)F)ccc2n1Cc1cccc(F)c1` was “inactive”. For `CCC[C@H](N)c1nc2cc(C(F)(F)F)ccc2n1Cc1cccc(OC)c1`, in experiment [1], the inhibition entry was “inactive”. As to `COc1cccc(Cn2c([C@@H](N)CC(C)C)nc3cc(C(F)(F)F)ccc32)c1`, the inhibition result in experiment [1] is “inactive”. With `Cc1cccc(Cn2c([C@H](C)N)nc3cc(Cl)c(Cl)cc32)c1`, the inhibition entry in experiment [1] is “inactive”.

As for `COc1cccc(Cn2c(C(C)(C)N)nc3cc(Cl)c(Cl)cc32)c1`, the inhibition entry in experiment [1] was “inactive”. As to `CCC[C@H](N)c1nc2cc(Cl)c(Cl)cc2n1Cc1ccc(Cl)cc1`, the inhibition entry in experiment [1] is “inactive”. The same measure, in the same setting: the value for `CC(C)C[C@H](N)c1nc2ccccc2n1Cc1cccc(F)c1` was “inactive”.

For the compound `CCC(C)[C@H](N)c1nc2cc(Cl)c(Cl)cc2n1Cc1ccc(Cl)cc1` (some centres not stated), the inhibition entry in experiment [1] was “inactive”. Consider `C[C@@H]1[C@H](O)[C@@H](C)/C=C/C=C/C=C/C=C/C=C/C=C/C=C/[C@H](O[C@@H]2O[C@H](C)[C@@H](O)[C@H](N)[C@@H]2O)C[C@@H]2O[C@](O)(C[C@@H](O)C[C@@H](O)[C@H](O)CC[C@@H](O)C[C@@H](O)CC(=O)O[C@H]1C)C[C@H](O)[C@H]2C(=O)O` [AMPHOTERICIN B], for which, in experiment [2], the negative logarithm of the IC50 (pIC50) was 6.30. Turning to `CCC(C)[C@H](N)c1nc2cc(Cl)c(Cl)cc2n1Cc1cccc(F)c1` (some centres not stated), the inhibition result in experiment [1] was “inactive”. As for `COc1cccc(Cn2c([C@H](C)N)nc3ccccc32)c1`, the inhibition result in experiment [1] is “inactive”. In the case of `CC(C)[C@H](N)c1nc2cc(Cl)c(Cl)cc2n1Cc1cccc(F)c1`, the inhibition result in experiment [1] is “inactive”. The same measure, in the same setting: the value for `CCC[C@H](N)c1nc2cc(Cl)c(Cl)cc2n1Cc1cccc(OC)c1` was “inactive”; that for `COc1cccc(Cn2c(C(C)(C)N)nc3cc(C(F)(F)F)ccc32)c1` was “inactive”; that for `CC(C)C[C@H](N)c1nc2cc(C(F)(F)F)ccc2n1Cc1cccc(F)c1` was “inactive”. Take `COc1cccc(Cn2c([C@@H](N)C(C)C)nc3ccccc32)c1`: the inhibition entry in experiment [1] was “inactive”. As to `CC(C)C[C@H](N)c1nc2cc(Cl)c(Cl)cc2n1Cc1ccc(Cl)cc1`, in experiment [1], the inhibition entry is “inactive”. For `CCC[C@H](N)c1nc2cc(Cl)c(Cl)cc2n1Cc1cccc(F)c1`, the inhibition entry in experiment [1] was “inactive”. In the case of `CC(C)[C@H](N)c1nc2cc(Cl)c(Cl)cc2n1Cc1ccc(Cl)cc1`, the inhibition entry in experiment [1] is “inactive”. With `CC(C)C[C@H](N)c1nc2cc(Cl)c(Cl)cc2n1Cc1cccc(F)c1`, in experiment [1], the inhibition entry was “inactive”. With `CC(C)C[C@H](N)c1nc2ccccc2n1Cc1cccc(Cl)c1`, the inhibition entry in experiment [1] was “inactive”. Same read-out and setting: the value for `COc1cccc(Cn2c([C@@H](N)CC(C)C)nc3ccccc32)c1` was “inactive”; that for `CCC(C)[C@H](N)c1nc2cc(C(F)(F)F)ccc2n1Cc1ccc(Cl)cc1` (some centres not stated) was “inactive”; that for `CC(C)(N)c1nc2ccccc2n1Cc1cccc(F)c1` was “inactive”. Same read-out and setting: the value for `CCC[C@H](N)c1nc2cc(Cl)c(Cl)cc2n1Cc1cccc(Cl)c1` was “inactive”. In the case of `CC(C)(N)c1nc2cc(Cl)c(Cl)cc2n1Cc1cccc(F)c1`, in experiment [1], the inhibition entry was “inactive”. Turning to `CCC(C)[C@H](N)c1nc2ccccc2n1Cc1cccc(C)c1` (some centres not stated), the inhibition entry in experiment [1] is “inactive”. For `CCC(C)[C@H](N)c1nc2ccccc2n1Cc1cccc(OC)c1` (some centres not stated), the inhibition entry in experiment [1] was “inactive”. As to `Cc1cccc(Cn2c([C@@H](N)CC(C)C)nc3cc(C(F)(F)F)ccc32)c1`, in experiment [1], the inhibition entry was “inactive”. For `COc1cccc(Cn2c([C@H](C)N)nc3cc(C(F)(F)F)ccc32)c1`, in experiment [1], the inhibition result was “inactive”. For `Cc1cccc(Cn2c([C@@H](N)C(C)C)nc3cc(C(F)(F)F)ccc32)c1`, the inhibition result in experiment [1] was “inactive”. With `CC(C)C[C@H](N)c1nc2cc(C(F)(F)F)ccc2n1Cc1cccc(Cl)c1`, in experiment [1], the inhibition entry is “inactive”.

As to `CCC(C)[C@H](N)c1nc2ccccc2n1Cc1cccc(F)c1` (some centres not stated), the inhibition entry in experiment [1] was “inactive”. Regarding `C[C@H](N)c1nc2cc(C(F)(F)F)ccc2n1Cc1cccc(Cl)c1`, the inhibition entry in experiment [1] is “inactive”. Regarding `CC(C)(N)c1nc2cc(C(F)(F)F)ccc2n1Cc1cccc(Cl)c1`, in experiment [1], the inhibition result is “inactive”. Consider `CC(C)(N)c1nc2cc(Cl)c(Cl)cc2n1Cc1cccc(Cl)c1`, for which, in experiment [1], the inhibition result was “inactive”. Turning to `CC(C)[C@H](N)c1nc2ccccc2n1Cc1ccc(Cl)cc1`, the inhibition result in experiment [1] is “inactive”.

As for `CC(C)(N)c1nc2cc(C(F)(F)F)ccc2n1Cc1cccc(F)c1`, the inhibition result in experiment [1] is “inactive”.

With `Cc1cccc(Cn2c([C@H](C)N)nc3cc(C(F)(F)F)ccc32)c1`, the inhibition result in experiment [1] was “inactive”.

For `CCC[C@H](N)c1nc2cc(C(F)(F)F)ccc2n1Cc1cccc(C)c1`, the inhibition entry in experiment [1] was “inactive”. Regarding `CCC(C)[C@H](N)c1nc2cc(C(F)(F)F)ccc2n1Cc1cccc(F)c1` (some centres not stated), the inhibition entry in experiment [1] was “inactive”.

For `C[C@H](N)c1nc2ccccc2n1Cc1ccc(Cl)cc1`, the inhibition entry in experiment [1] is “inactive”. For `CCC(C)[C@H](N)c1nc2cc(C(F)(F)F)ccc2n1Cc1cccc(C)c1` (some centres not stated), the inhibition result in experiment [1] is “inactive”. As for `CCC[C@H](N)c1nc2cc(C(F)(F)F)ccc2n1Cc1ccc(Cl)cc1`, the inhibition result in experiment [1] was “inactive”. `CC(C)C[C@H](N)c1nc2cc(Cl)c(Cl)cc2n1Cc1cccc(Cl)c1`: the inhibition entry in experiment [1] is “inactive”. Consider `CCC(C)[C@H](N)c1nc2cc(Cl)c(Cl)cc2n1Cc1cccc(Cl)c1` (some centres not stated), for which the inhibition result in experiment [1] was “inactive”. Consider `COc1cccc(Cn2c([C@@H](N)C(C)C)nc3cc(Cl)c(Cl)cc32)c1`, for which, in experiment [1], the inhibition entry was “inactive”.

Regarding `CC(C)[C@H](N)c1nc2cc(C(F)(F)F)ccc2n1Cc1cccc(Cl)c1`, the inhibition result in experiment [1] is “inactive”.

Consider `C[C@H](N)c1nc2cc(Cl)c(Cl)cc2n1Cc1cccc(F)c1`, for which, in experiment [1], the inhibition entry was “inactive”. As to `CCC(C)[C@H](N)c1nc2cc(Cl)c(Cl)cc2n1Cc1cccc(C)c1` (some centres not stated), the inhibition entry in experiment [1] is “inactive”. With `Cc1cccc(Cn2c([C@@H](N)C(C)C)nc3cc(Cl)c(Cl)cc32)c1`, the inhibition result in experiment [1] is “inactive”. On to `CCC(C)[C@H](N)c1nc2ccccc2n1Cc1ccc(Cl)cc1` (some centres not stated), for which, in experiment [1], the inhibition result was “inactive”. `CCC(C)[C@H](N)c1nc2cc(C(F)(F)F)ccc2n1Cc1cccc(Cl)c1` (some centres not stated): the inhibition result in experiment [1] was “inactive”. With `CCC(C)[C@H](N)c1nc2cc(Cl)c(Cl)cc2n1Cc1cccc(OC)c1` (some centres not stated), in experiment [1], the inhibition entry was “inactive”.

Regarding `Cc1cccc(Cn2c(C(C)(C)N)nc3cc(Cl)c(Cl)cc32)c1`, the inhibition entry in experiment [1] was “inactive”. Turning to `COc1cccc(Cn2c([C@@H](N)C(C)C)nc3cc(C(F)(F)F)ccc32)c1`, the inhibition result in experiment [1] was “inactive”. Consider `Cc1cccc(Cn2c([C@@H](N)CC(C)C)nc3cc(Cl)c(Cl)cc32)c1`, for which, in experiment [1], the inhibition result is “inactive”. Still for that read-out and setting: with `CCC[C@H](N)c1nc2ccccc2n1Cc1cccc(OC)c1` the entry was “inactive”; with `CC(C)(N)c1nc2ccccc2n1Cc1cccc(Cl)c1`, “inactive”. On to `CCC(C)[C@H](N)c1nc2ccccc2n1Cc1cccc(Cl)c1` (some centres not stated), for which the inhibition entry in experiment [1] is “inactive”.
